# SIAE primary: human SIAE inhibition, primary screen; Q9HAT2; SIAE FP-Rh probe binding, fluorescence polarization; inhibition, % at 9.66 µM; 370,000 tested, 0.69% active; AID 1053197;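 active means inhibition above a cutoff: mean of compounds within the control limits plus 3 SD of those, cut at about 17% in these data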;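 further: 0% = plate median of compound wells and 100% = probe without SIAE protein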
# HTRA1 inh: blocks human HTRA1 serine peptidase; recombinant HTRA1, FP-rhodamine activity-based probe, fluorescence polarization; inhibition, % at 5.96 µM; 340,000 tested, 0.5% active; in the data active means inhibition above about 36%;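 further: 0% = enzyme with DMSO and 100% = wells lacking enzyme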
# TDP2 absorb: blocks human TDP2 phosphodiesterase activity; inhibition, % at 12.8 µM; O95551; AID 720702; 370,000 tested, 0.34% active; recombinant TDP2, T5PNP hydrolysis, p-nitrophenol absorbance 415 nm;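 active means inhibition above the mean of all tested compounds plus 3 SD, set per campaign, cut at about 25% in these data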;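 further: 0% = DMSO with enzyme and 100% = buffer with substrate but no TDP2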
# Target sequence (O95551 whole entry, looked up): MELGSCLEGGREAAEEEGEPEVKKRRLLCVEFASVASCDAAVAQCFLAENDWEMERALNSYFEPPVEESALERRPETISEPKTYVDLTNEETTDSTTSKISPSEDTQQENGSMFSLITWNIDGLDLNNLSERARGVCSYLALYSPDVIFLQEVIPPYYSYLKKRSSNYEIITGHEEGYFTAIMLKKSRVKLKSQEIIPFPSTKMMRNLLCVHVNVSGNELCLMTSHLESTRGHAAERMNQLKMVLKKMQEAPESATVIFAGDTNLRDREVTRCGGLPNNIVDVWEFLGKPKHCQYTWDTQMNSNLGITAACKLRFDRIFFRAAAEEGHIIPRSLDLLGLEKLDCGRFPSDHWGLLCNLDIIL
#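 System – recombinant human TDP2 · Amount – 120 nM TDP2 per well · Buffer or medium – Mg2+-containing Tris-HCl buffer, pH 7.5 · Reagent – T5PNP substrate, 5 mM · Dosing – 12.8 µM single point, 1% DMSO · Incubation – 2 h at 37 °C · Measured by – epi absorbance · Read-out basis – percent inhibition · Benchmarks – high control without enzyme, low control DMSO plus TDP2 · Repeats – singlicate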
# ABHD4 inh: inhibitors of mouse ABHD4; purified mABHD4, FP-Rh probe fluorescence polarization; inhibition, % at 8.92 µM; 370,000 tested, 0.54% active; AID 720543;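 active means inhibition exceeding the mean over every tested compound plus 3 SD, cut at about 30% in these data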;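 further: 0% = plate median of compound wells and 100% = S159A mutant with DMSO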
# Target sequence (Q8VD66 whole entry, looked up): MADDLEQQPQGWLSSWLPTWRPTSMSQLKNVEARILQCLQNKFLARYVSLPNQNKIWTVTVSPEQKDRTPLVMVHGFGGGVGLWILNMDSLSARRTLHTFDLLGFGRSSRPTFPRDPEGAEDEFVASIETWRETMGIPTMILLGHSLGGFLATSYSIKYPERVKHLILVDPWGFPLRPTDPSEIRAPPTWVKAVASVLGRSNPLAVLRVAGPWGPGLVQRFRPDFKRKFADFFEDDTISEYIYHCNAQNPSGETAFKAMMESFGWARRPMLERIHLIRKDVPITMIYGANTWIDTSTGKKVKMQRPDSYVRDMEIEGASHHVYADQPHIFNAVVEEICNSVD
#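 Assay system: Wild-type mouse ABHD4 protein | Medium: HEPES pH 7.0 buffer, 150 mM NaCl, 0.01% Pluronic F-127 | Incubation: Enzyme–compound pre-incubation 45 min, then probe 60 min, both 25 °C | Technique: Fluorescence polarization with parallel and perpendicular emission, 525/598 nm | Evaluation: % inhibition of FP-Rh probe binding versus controls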
# LEDGF integ inh: blocks HIV-1 LEDGF/p75-dependent DNA integration; TR-FRET IN-LEDGF/p75 DNA integration, Eu/Cy5; inhibition, % at 3.7 µM; 370,000 tested, 0.64% active;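 active means inhibition above the screen-wide mean plus 3 SD, cut at about 13% in these data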;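 further: signal is the Cy5 over europium emission ratio at 671 and 618 nm; 0% = plate median of compound wells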
# TCR CD3 inh: human TCR-CD3 binding inhibition | TAMRA-labeled TCR probe fluorescence, biochemical | inhibition, % at 9.4 µM | 360,000 tested, 0.37% active;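 further: recombinant mutant TCR 2C K166C tagged with TAMRA read by polarization; 0% = receptor in buffer alone and 100% = receptor with positive control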
# HTRA1 inh conf: confirmation of human HTRA1 inhibitors | shares compounds with HTRA1 inh | recombinant HTRA1, FP-rhodamine activity-based probe, fluorescence polarization | inhibition, % at 5.96 µM | 1,600 tested, 66% active;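 active means mean inhibition over three repeats above a set limit taken from the earlier primary screen, cut at about 37% in these data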;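 further: 0% = HTRA1 with DMSO and 100% = wells lacking HTRA1; inhibitors block probe binding so polarization drops and inhibition rises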
# BSA probe FL: counter-screen for TCR-CD3 interaction inhibitors: BSA probe. TAMRA-labeled BSA probe fluorescence counterscreen. shares compounds with TCR CD3 inh. AID 652035. 1,200 tested, 10% active. inhibition, % at 9.4 µM; in the data active means inhibition above about 23%;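 further: 0% = buffer low control and 100% = reference high control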
# TCR-CD3 conf: TCR-CD3 interaction inhibition, confirmation; shares compounds with TCR CD3 inh; TAMRA-labeled TCR probe fluorescence binding assay; inhibition, % at 9.4 µM; 1,200 tested, 48% active; AID 652036
# mABHD4 conf: ABHD4 (mouse) inhibition, FP confirmation; purified mABHD4, FP-Rh probe fluorescence polarization; AID 720658; shares compounds with ABHD4 inh; inhibition, % at 8.92 µM; 1,800 tested, 55% active;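 active means mean inhibition across replicates above the hit cutoff set in the primary screen, cut at about 30% in these data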;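 further: 0% = wild-type ABHD4 with DMSO and 100% = catalytically dead S159A mutant with DMSO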
# SIAE inh conf: human SIAE inhibition, confirmation; AID 1117263; inhibition, % at 9.66 µM; shares compounds with SIAE primary; 2,300 tested, 13% active; SIAE FP-Rh activity-based probe, fluorescence polarization;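 active means mean inhibition of the replicates above the hit cutoff set in the primary screen, cut at about 17% in these data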;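 further: 0% = SIAE with DMSO and probe and 100% = probe without SIAE; inhibitors lower polarization as more probe stays unbound to SIAE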
# * = called active by the depositor; . = no result given. The list is not random: actives were taken first. Their share in the collection is about 2.2%. Unless noted, no stated cut-off is given here; in the data, active means inhibition above about 19%; inactive means the rest.
SMILES,SIAE primary,HTRA1 inh,TDP2 absorb,ABHD4 inh,LEDGF integ inh,TCR CD3 inh,BSA probe FL,TCR-CD3 conf,others
Cc1ccc(CC2CC(=O)N(c3nc4ccccc4s3)C2=O)cc1 (configuration not stated),5,-2,4,2,4,-1,.,.,
Cc1[nH]n(-c2ncc(-c3ccccc3)s2)c(=O)c1C(c1ccc(Br)cc1)C(C#N)C#N (configuration not stated),24*,39*,-8,51*,2,4,.,.,HTRA1 inh conf=30;mABHD4 conf=43*;SIAE inh conf=10
O=C(N/N=C/c1ccc(O)c2ncccc12)c1cccc(Br)c1,29*,67*,-1,9,5,0,.,.,HTRA1 inh conf=59*;SIAE inh conf=13
COc1ccc(Nc2sc(C(=O)c3ccc(Cl)cc3)c(N)c2C(=O)Nc2ccccc2OC)cc1,9,19,-12,5,-2,-6,.,.,
Clc1cccc(Cl)c1C1Nc2cccc3cccc(c23)N1,16,70*,0,72*,7,6,.,.,HTRA1 inh conf=26;mABHD4 conf=48*
COC(=O)[C@H]1C[C@@]2(CC=C(C)C)c3ccccc3N(C(=O)OC(C)(C)C)[C@H]2N1C(=O)OC(C)(C)C,6,.,-1,-9,0,.,.,.,
Cc1ccc(C(=O)N/N=C/c2c(O)ccc3ccccc23)cn1,21*,62*,-12,17,-1,15,.,.,HTRA1 inh conf=49*;SIAE inh conf=3
O=C(Nc1ccc(F)cc1F)Nc1csc2ccccc12,4,.,-10,-1,-5,-5,.,.,
Oc1c(Br)cc(Br)cc1/C=N/NC(=S)N[C@H]1CC2C=CC1C2 (some centres not stated),24*,57*,-24,38*,4,32*,-12,38*,HTRA1 inh conf=63*;mABHD4 conf=43*;SIAE inh conf=24*
CC1(C)CC(Nc2ccc(Nc3ccccc3)cc2)CC(C)(C)N1,20*,42*,10,21,2,5,.,.,HTRA1 inh conf=54*;SIAE inh conf=6
O=C(COC(=O)c1c2c(nc3ccccc13)/C(=C\c1cccs1)CCC2)Nc1ccccc1,-109,-106,-11,-16,-2,15,.,.,
Cn1cccc1/C=N/NC(=O)c1cc2ccccc2cc1O,17*,40*,-9,13,-3,-2,.,.,HTRA1 inh conf=29;SIAE inh conf=1
CCN(CC)C(=O)CC[C@H]1CC[C@]2(CCCN(C(=O)C3CCCC3)C2)O1,-5,.,2,6,-3,.,.,.,
O=C(N/N=C/C1CC=CCC1)c1cc2ccccc2cc1O (configuration not stated),19*,40*,2,19,-1,1,.,.,HTRA1 inh conf=28;SIAE inh conf=8
COc1ccc(-c2oc3c(c2C(=O)OCCCO)C(OCCCCCO)CCC3)cc1 (configuration not stated),0,.,-3,-6,0,-2,.,.,
Cc1ccc2sc(NNC(=O)c3cc(=O)c4ccccc4o3)nc2c1C,25*,70*,8,41*,1,-10,.,.,HTRA1 inh conf=132*;mABHD4 conf=59*;SIAE inh conf=33*
Cc1cc(NS(=O)(=O)c2ccc(NC(=O)CSc3nc4sc(C)c(C)c4c(=O)n3Cc3ccco3)cc2)nc(C)n1,-22,.,-7,-43,1,.,.,.,
O=C(N/N=C/c1cc(Cl)c(O)c(Cl)c1)c1cc2c(ccc3ccccc32)o1,55*,46*,13,29,1,12,.,.,HTRA1 inh conf=50*;SIAE inh conf=41*
N#C/C(=N\Nc1ccc(Cl)cc1)C(=O)c1ccccc1,4,9,-8,2,-1,-2,.,.,
O=[N+]([O-])c1cccc(N/N=C/c2cccc(O)c2O)c1,23*,60*,-14,36*,4,7,.,.,HTRA1 inh conf=74*;mABHD4 conf=34*;SIAE inh conf=-6
O=C(N/N=C/c1cc(Br)c(O)c(Br)c1)c1cc2c(ccc3ccccc32)o1,57*,46*,-4,11,9,15,.,.,HTRA1 inh conf=49*;SIAE inh conf=26*
O=C(Cc1ccc(Cl)cc1)N/N=C/c1ccc(O)c(O)c1,-8,63*,-10,33*,-8,8,.,.,HTRA1 inh conf=68*;mABHD4 conf=15
O=C(N/N=C\c1c(O)ccc2ccccc12)c1ccc(O)cc1,27*,14,-17,1,-5,28*,-12,21*,SIAE inh conf=-48
CC1=C[C@]2(CN(CC3CC3)C3=N[C@H](c4ccccc4)CC(=O)N32)n2c(=O)n(-c3ccccc3)c(=O)n2C1,6,.,-5,2,1,.,.,.,
O=C(Nc1cccs1)Nc1ccc(F)cc1F,-2,5,1,9,1,-2,.,.,
SMILES,SIAE primary,HTRA1 inh,TDP2 absorb,ABHD4 inh,LEDGF integ inh,TCR CD3 inh,BSA probe FL,TCR-CD3 conf,others
CC(=O)CC[C@@H]1CC[C@]2(CCCN(C(=O)C3CCCC3)C2)O1,-1,.,-3,2,-2,.,.,.,
COc1ccc(-n2c(Cc3cccn3C)nnc2SCC(=O)N2CCC(C)CC2)cc1,6,4,-7,4,3,2,.,.,
O=C(NC1CCc2ccccc21)c1cc(-c2ccc(Cl)cc2)nc2ccccc12 (configuration not stated),-2,.,-1,-2,-2,.,.,.,
Fc1cccc(NC(=S)NNc2c3ccccc3nc3ccccc23)c1,39*,36*,-6,28,-1,-9,.,.,HTRA1 inh conf=29;SIAE inh conf=9
C=CCn1c(SCC(=O)c2ccc(O)c(O)c2)nnc1-c1cccc(C)c1,19*,70*,-6,41*,-2,14,.,.,HTRA1 inh conf=78*;mABHD4 conf=30*;SIAE inh conf=5
CC(=O)c1ccc(NC(=O)c2cccc(N3C(=O)c4ccccc4C3=O)c2)cc1,.,-3,.,.,.,.,.,.,
Cn1cc(C(=O)N/N=C/c2c(O)ccc3ccccc23)ccc1=O,30*,62*,-16,31*,2,38*,-22,24*,HTRA1 inh conf=42*;mABHD4 conf=30*;SIAE inh conf=9
COc1cc(-c2ccc(Nc3ccccc3C(=O)O)c(OC)c2)ccc1Nc1ccccc1C(=O)O,30*,42*,3,54*,9,10,.,.,HTRA1 inh conf=56*;mABHD4 conf=80*;SIAE inh conf=22*
CC(=O)C1C(=O)c2c(cccc2[N+](=O)[O-])C1=Nc1ccc(S(N)(=O)=O)cc1 (configuration not stated),5,39*,4,38*,1,9,.,.,HTRA1 inh conf=30;mABHD4 conf=34*
COc1cccc([C@H]2NC(=O)C/C=C/[C@@H](C)[C@@H](c3cccc(OC)c3)NC(=O)C/C=C/[C@H]2C)c1,0,.,3,-17,-1,.,.,.,
CN1C(=O)c2cc(NC(=O)Cc3cccs3)ccc2OC[C@@H]2O[C@@H](CC(=O)N[C@H]3CCN(Cc4ccccc4)C3)CC[C@@H]21,2,.,0,7,-3,.,.,.,
